In ChEMBL document CHEMBL1141109, “Synthesis of an estrogen receptor beta-selective radioligand: 5-[18F]fluoro-(2R,3S)-2,3-bis(4-hydroxyphenyl)pentanenitrile and comparison of in vivo distribution with 16alpha-[18F]fluoro-17beta-estradiol” (J Med Chem, 2005):

Key:
[1] = Biodistribution of [18F]FEDPN in alpha estrogen receptor knock out mouse heart after 30 min; (n=3); type: ADME, organism-based; conditions: in vivo, 0.5 h
Outline: (§1)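 ERKO female mice (αERKO or βERKO), rested 48 h after shipping, placed on estrogen-free chow, and staged by daily vaginal smears. Injected in a nonestrous stage with 11 µCi [18F]FEDPN in 130 µL of 10% ethanol/saline. Killed at 30 min, 1 h or 2 h. Organs counted and reported as %ID/g ± SD, three animals per point.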

[2] = Biodistribution of [18F]-FEDPN in beta estrogen receptor knock out mouse thymus after 30 min; (n=3); type: ADME, organism-based; conditions: in vivo, 0.5 h; outline: as §1
[3] = Biodistribution of [18F]FEDPN in beta estrogen receptor knock out mouse thymus after 1 h; (n=3); type: ADME, organism-based; conditions: in vivo
Outline: (§2)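 αERKO and βERKO mice, staged by daily vaginal smears and kept on estrogen-free chow, were studied in a nonestrous stage. Each mouse received 11 μCi of tracer in 130 μL of 10% ethanol/saline. Mice were killed at 30 min, 1 h or 2 h (n = 3 each). Organs were removed, blotted, weighed and gamma-counted against an injectate standard. Uptake is given as %ID/g ± SD.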

[4] = Biodistribution of [18F]FEDPN in rat heart after 30 min when given in tail vein; (n=5); type: ADME, organism-based; conditions: in vivo, iv, 0.5 h
Outline: (§3)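 Immature female Sprague–Dawley rats (<25 days old) under isoflurane/O2 got 20 µCi tracer in 150 µL 20% ethanol/saline by tail vein. […] Rats were killed at 30 min, 1 h or 2 h. Organs were blotted, weighed and gamma-counted against an injectate standard. Data are %ID/g ± SD, five rats per point.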

[5] = Biodistribution of [18F]FEDPN in beta estrogen receptor knock out mouse fat after 2 h; (n=3); type: ADME, organism-based, Adipose tissue; conditions: in vivo; outline: as §2
[6] = Biodistribution of [18F]FEDPN in alpha estrogen receptor knock out mouse bone after 1 h; (n=3); type: ADME, organism-based, Bone element; conditions: in vivo; outline: as §1
[7] = Biodistribution of [18F]FEDPN in beta estrogen receptor knock out mouse blood after 2 h; (n=3); type: ADME, organism-based; conditions: in vivo; outline: as §2
[8] = Biodistribution of [18F]-FEDPN in rat fat after 2 hr when given in tail vein; (n=5); type: ADME, organism-based, Adipose tissue; conditions: in vivo, iv
Outline: (§4)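 Immature female Sprague–Dawley rats (<25 days old) anesthetized with isoflurane/O2. Given 20 µCi tracer by tail vein in 150 µL of 20% ethanol/saline. […] Killed at 30 min, 1 h or 2 h. Blood and organs blotted, weighed and gamma-counted against a standard dilution of the injectate. Reported as %ID/g ± SD, n=5.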

[9] = Biodistribution of [18F]FEDPN in rat lung after 2 h when given in tail vein; (n=5); type: ADME, organism-based; conditions: in vivo, iv; outline: as §3
[10] = Biodistribution of [18F]-FEDPN in rat blood after 1 hr when given in tail vein; (n=5); type: ADME, organism-based; conditions: in vivo, iv; outline: as §4
[11] = Biodistribution of [18F]FEDPN in rat blood after 2 h when given in tail vein; (n=5); type: ADME, organism-based; conditions: in vivo, iv; outline: as §3
[12] = Biodistribution of [18F]FEDPN in rat liver after 1 h when given in tail vein; (n=5); type: ADME, organism-based; conditions: in vivo, iv; outline: as §3
[13] = Biodistribution of [18F]FEDPN in rat lung after 1 h when given in tail vein; (n=5); type: ADME, organism-based; conditions: in vivo, iv; outline: as §3
[14] = Biodistribution of [18F]-FEDPN in rat spleen after 2 hr when given in tail vein; (n=5); type: ADME, organism-based; conditions: in vivo, iv; outline: as §4
[15] = Biodistribution of [18F]FEDPN in rat kidney after 30 min when given in tail vein; (n=5); type: ADME, organism-based; conditions: in vivo, iv, 0.5 h; outline: as §3
[16] = Biodistribution of [18F]FEDPN in alpha estrogen receptor knock out mouse blood after 2 h; (n=3); type: ADME, organism-based; conditions: in vivo; outline: as §1
[17] = Biodistribution of [18F]FEDPN in alpha estrogen receptor knock out mouse lung after 30 min; (n=3); type: ADME, organism-based; conditions: in vivo, 0.5 h; outline: as §2
[18] = Biodistribution of [18F]FEDPN in alpha estrogen receptor knock out mouse muscle after 1 h; (n=3); type: ADME, organism-based, Muscle tissue; conditions: in vivo; outline: as §2
[19] = target: Estrogen receptor (Mus musculus) (UniProt O08537+P19785); experiment: Ratio of [18F]FEDPN uptake in ovaries of ERbeta KO-mouse and ERalpha KO-mouse (nonestrus) after 2 hr
[20] = Biodistribution of [18F]FES in alpha estrogen receptor knock out mouse spleen after 30 min; (n=3); type: ADME, organism-based; conditions: in vivo, 0.5 h
[21] = Biodistribution of [18F]FES in alpha estrogen receptor knock out mouse ovaries after 30 min; (n=3); type: ADME, organism-based, Female gonad; conditions: in vivo, 0.5 h
[22] = Biodistribution of [18F]FES in beta estrogen receptor knock out mouse kidney after 30 min(n=2); mice in nonestrus stage; type: ADME, organism-based; conditions: in vivo, 0.5 h
[23] = Biodistribution of [18F]FES in beta estrogen receptor knock out mouse muscle after 30 min(n=2); mice in nonestrus stage; type: ADME, organism-based, Muscle tissue; conditions: in vivo, 0.5 h
[24] = Biodistribution of [18F]FES in beta estrogen receptor knock out mouse spleen after 30 min(n=2); mice in nonestrus stage; type: ADME, organism-based; conditions: in vivo, 0.5 h
[25] = Biodistribution of [18F]FES in alpha estrogen receptor knock out mouse lung after 2 h; (n=3); type: ADME, organism-based; conditions: in vivo
Outline: (§5)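 Female αERKO mice were rested 48 h after shipping and fed estrogen-free chow. They were staged by daily vaginal smears and studied in diestrus. Each received 13 µCi [18F]FES in 100 µL 10% ethanol/saline and was sacrificed at 30 min, 1 h or 2 h (n = 3 per time). Tissue uptake is given as %ID/g ± SD.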

[26] = Biodistribution of [18F]-FES in beta estrogen receptor knock out mouse heart after 30 min; (n=3); type: ADME, organism-based; conditions: in vivo, 0.5 h
Outline: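 Female βERKO mice in estrus were used because repeated swabbing had induced pseudopregnancy. They were fed estrogen-free chow. Each received 13 µCi [18F]FES in 100 µL 10% ethanol/saline and was sacrificed at 30 min, 1 h or 2 h (n = 3 each). Tissue uptake is given as %ID/g ± SD.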

[27] = Biodistribution of [18F]FES in beta estrogen receptor knock out mouse heart after 1 h; (n=3); type: ADME, organism-based; conditions: in vivo
[28] = Biodistribution of [18F]FES in beta estrogen receptor knock out mouse kidney after 1 h; (n=3); type: ADME, organism-based; conditions: in vivo
[29] = Biodistribution of [18F]FES in beta estrogen receptor knock out mouse kidney after 2 h; (n=3); type: ADME, organism-based; conditions: in vivo
[30] = Biodistribution of [18F]FES in beta estrogen receptor knock out mouse lung after 1 h; (n=3); type: ADME, organism-based; conditions: in vivo
[31] = Biodistribution of [18F]FES in alpha estrogen receptor knock out mouse thymus after 1 h; (n=3); type: ADME, organism-based; conditions: in vivo
[32] = Biodistribution of [18F]FES in beta estrogen receptor knock out mouse fat after 30 min(n=2); mice in nonestrus stage; type: ADME, organism-based, Adipose tissue; conditions: in vivo, 0.5 h
[33] = Biodistribution of [18F]FES in beta estrogen receptor knock out mouse liver after 30 min; (n=3); type: ADME, organism-based; conditions: in vivo, 0.5 h
[34] = Biodistribution of [18F]FES in alpha estrogen receptor knock out mouse blood after 30 min; (n=3); type: ADME, organism-based; conditions: in vivo, 0.5 h; outline: as §5
[35] = Biodistribution of [18F]FES in beta estrogen receptor knock out mouse kidney after 30 min; (n=3); type: ADME, organism-based; conditions: in vivo, 0.5 h
[36] = Biodistribution of [18F]FES in beta estrogen receptor knock out mouse muscle after 30 min; (n=3); type: ADME, organism-based, Muscle tissue; conditions: in vivo, 0.5 h
[37] = Biodistribution of [18F]FES in beta estrogen receptor knock out mouse spleen after 30 min; (n=3); type: ADME, organism-based; conditions: in vivo, 0.5 h

Chain of Estrogen receptor (Mus musculus) (O08537 whole entry, looked up): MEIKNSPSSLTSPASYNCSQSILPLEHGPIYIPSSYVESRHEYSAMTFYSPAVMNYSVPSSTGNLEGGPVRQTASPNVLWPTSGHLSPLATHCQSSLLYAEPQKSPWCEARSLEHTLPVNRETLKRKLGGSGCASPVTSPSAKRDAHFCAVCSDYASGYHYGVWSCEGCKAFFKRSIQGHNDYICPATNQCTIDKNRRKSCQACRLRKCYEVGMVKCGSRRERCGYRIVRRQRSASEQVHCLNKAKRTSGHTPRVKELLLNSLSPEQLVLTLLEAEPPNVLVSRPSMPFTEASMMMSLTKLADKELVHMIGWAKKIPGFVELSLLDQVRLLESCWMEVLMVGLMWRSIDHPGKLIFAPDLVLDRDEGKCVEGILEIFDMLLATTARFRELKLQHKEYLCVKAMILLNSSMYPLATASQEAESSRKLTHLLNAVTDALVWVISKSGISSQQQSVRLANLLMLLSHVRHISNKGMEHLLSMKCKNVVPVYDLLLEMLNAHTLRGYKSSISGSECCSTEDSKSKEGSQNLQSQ
Chain of Estrogen receptor (Mus musculus) (P19785 whole entry, looked up): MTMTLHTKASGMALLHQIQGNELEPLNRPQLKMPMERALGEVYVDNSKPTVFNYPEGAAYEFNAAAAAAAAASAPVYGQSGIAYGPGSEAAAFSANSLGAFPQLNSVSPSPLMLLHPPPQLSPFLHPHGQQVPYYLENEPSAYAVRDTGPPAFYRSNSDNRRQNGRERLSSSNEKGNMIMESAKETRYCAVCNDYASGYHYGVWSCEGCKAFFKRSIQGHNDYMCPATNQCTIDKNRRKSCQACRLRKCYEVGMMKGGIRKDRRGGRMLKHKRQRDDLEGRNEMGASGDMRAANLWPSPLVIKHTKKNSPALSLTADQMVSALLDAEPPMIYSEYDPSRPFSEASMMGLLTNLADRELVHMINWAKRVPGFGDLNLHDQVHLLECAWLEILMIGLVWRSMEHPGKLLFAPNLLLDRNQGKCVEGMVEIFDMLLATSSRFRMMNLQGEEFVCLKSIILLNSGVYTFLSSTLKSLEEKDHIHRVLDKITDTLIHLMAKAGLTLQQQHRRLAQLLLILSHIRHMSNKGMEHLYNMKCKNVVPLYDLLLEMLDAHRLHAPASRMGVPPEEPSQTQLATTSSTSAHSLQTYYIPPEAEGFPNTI

N#C[C@H](c1ccc(O)cc1)[C@@H](CCF)c1ccc(O)cc1 gave a Biodistribution [1] of 1.57 %ID/g, a Biodistribution [2] of 1.2 %ID/g and a Biodistribution [3] of 0.25 %ID/g. It also gave a Biodistribution [4] of 0.49 %ID/g, a Biodistribution [5] of 0.09 %ID/g and a Biodistribution [6] of 4.13 %ID/g. The Biodistribution [7] was 0.18 %ID/g, the Biodistribution [8] was 0.1 %ID/g and the Biodistribution [9] was 0.19 %ID/g. It also gave a Biodistribution [10] of 0.55 %ID/g, a Biodistribution [11] of 0.24 %ID/g and a Biodistribution [12] of 1.51 %ID/g. The Biodistribution [13] was 0.44 %ID/g, the Biodistribution [14] was 0.06 %ID/g and the Biodistribution [15] was 2 %ID/g. For the same compound, the Biodistribution [16] was 0.23 %ID/g, the Biodistribution [17] was 4.32 %ID/g and the Biodistribution [18] was 0.59 %ID/g. For the same compound, the Ratio [19] was 0.61.
Compound C[C@]12CC[C@@H]3c4ccc(O)cc4CC[C@H]3[C@@H]1C[C@@H](F)[C@@H]2O [FLUOROESTRADIOL] has a Biodistribution [20] of 0.59 %ID/g, a Biodistribution [21] of 2.52 %ID/g and a Biodistribution [22] of 4.44 %ID/g. The Biodistribution [23] was 1.89 %ID/g, the Biodistribution [24] was 1.29 %ID/g and the Biodistribution [25] was 0.17 %ID/g. It also gave a Biodistribution [26] of 1.04 %ID/g, a Biodistribution [27] of 0.46 %ID/g and a Biodistribution [28] of 2.14 %ID/g. For the same compound, the Biodistribution [29] was 1.05 %ID/g, the Biodistribution [30] was 1.48 %ID/g and the Biodistribution [31] was 0.21 %ID/g. The Biodistribution [32] was 2.31 %ID/g, the Biodistribution [33] was 9.45 %ID/g and the Biodistribution [34] was 0.65 %ID/g. It also gave a Biodistribution [35] of 3.83 %ID/g, a Biodistribution [36] of 1.7 %ID/g and a Biodistribution [37] of 1.4 %ID/g.
